Active and inactive are the calls of the source. The calls are words filed in the database; no cut-off is given here.
Legend:
[1] = test system: Influenza A virus; assay: Antiviral activity against Influenza A virus (A/Puerto Rico/8/34(H1N1)) infected in dog MDCK cells assessed as reduction in virus-induced cytopathogenicity incubated for 48 hrs by microscopic analysis; format: functional, organism-based; settings: A/Puerto Rico/8/1934(H1N1)
[2] = test system: H3N2 subtype; assay: Antiviral activity against Influenza A virus (A/Aichi/2/1968(H3N2)) infected in dog MDCK cells assessed as reduction in virus-induced cytopathogenicity incubated for 48 hrs by microscopic analysis; format: functional, cell-based
[3] = test system: Influenza A virus; assay: Antiviral activity against Influenza A virus (A/Fort Monmouth/1/1947(H1N1)) infected in dog MDCK cells assessed as reduction in virus-induced cytopathogenicity incubated for 48 hrs by microscopic analysis; format: functional, organism-based
[4] = test system: Influenza A virus; assay: Antiviral activity against Influenza A virus 690 (H3) infected in dog MDCK cells assessed as reduction in virus-induced cytopathogenicity incubated for 48 hrs by microscopic analysis; format: functional, organism-based
[5] = Selectivity index, ratio of CC50 for dog MDCK cells to IC50 for antiviral activity against Influenza A virus (A/Aichi/2/1968(H3N2)); format: toxicity; settings: read-out: Ratio CC50/IC50
How it was run: (§1)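 SI = CC50/IC50, both from MTT read-outs in MDCK cells in triplicate. Cytotoxicity: 2 × 10⁴ cells/well, overnight at 37 °C with 5% CO2, then compound at 1.56–400 µM for 48 h, MTT 4 h, DMSO, A570. Antiviral: cells infected 1 h, washed, then cultured 48 h in DMEM with TPCK and two-fold serial compound dilutions.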

[6] = Selectivity index, ratio of CC50 for dog MDCK cells to IC50 for antiviral activity against Influenza A virus (A/Fort Monmouth/1/1947(H1N1)); format: toxicity; settings: read-out: Ratio CC50/IC50; how it was run: as §1
[7] = Selectivity index, ratio of CC50 for dog MDCK cells to IC50 for antiviral activity against Influenza A virus (A/Puerto Rico/8/34(H1N1)); format: toxicity; settings: read-out: Ratio CC50/IC50; how it was run: as §1
[8] = Selectivity index, ratio of CC50 for dog MDCK cells to IC50 for antiviral activity against Influenza A virus 690 (H3); format: toxicity; settings: read-out: Ratio CC50/IC50; how it was run: as §1
[9] = test system: Influenza A virus; assay: Antiviral activity against Influenza A virus (A/Puerto Rico/8/34(H1N1)) infected in dog MDCK cells assessed as reduction in plaque formation incubated for 48 hrs by crystal violet staining based assay; format: functional, organism-based; settings: A/Puerto Rico/8/1934(H1N1), dose 5-40 µM
How it was run: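 Plaque reduction assay in PR8-infected MDCK cells across a range of compound doses. Cells were fixed with 4% paraformaldehyde and stained with crystal violet. Inhibition was scored by counting plaques.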

[10] = Cytotoxicity against dog MDCK cells assessed as reduction in cell viability incubated for 48 hrs by MTT assay; format: cell-based, Canis lupus familiaris
How it was run: (§2)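 MDCK or A549 cells were seeded at 2 × 10⁴ per well and incubated overnight at 37 °C, 5% CO₂. Compound (1.56 to 400) was added for 48 h, followed by MTT for 4 h at 37 °C and DMSO to dissolve the formazan. Absorbance was read at 570 nm and CC₅₀ calculated.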

[11] = Cytotoxicity against human A549 cells assessed as reduction in cell viability incubated for 48 hrs by MTT assay; format: cell-based; how it was run: as §2
[12] = test system: Influenza A virus; assay: Antiviral activity against Influenza A virus (A/Puerto Rico/8/34(H1N1)) infected in dog MDCK cells assessed as reduction in viral replication by measuring NP level incubated for 24 hrs by immunofluorescence staining based Ti-Eclipse inverted fluorescence microscopic analysis; format: functional, organism-based; settings: A/Puerto Rico/8/1934(H1N1), dose 5-40 µM
How it was run: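 MDCK cells were infected with PR8 at 100TCID₅₀ and treated with varied compound concentrations. At 24 h p.i. they were washed with cold PBS, fixed in 4% paraformaldehyde for 10 min and blocked in 3% BSA for 1 h at room temperature. Staining used anti-NP (1:250) overnight at 4 °C, then a FITC secondary for 1 h, with DAPI nuclear counterstain; cells were imaged by fluorescence microscopy.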

[13] = test system: Influenza A virus; assay: Antiviral activity against Influenza A virus (A/Puerto Rico/8/34(H1N1)) infected in dog MDCK cells assessed as reduction in viral replication by measuring NP level incubated for 24 hrs by Western blot analysis; format: functional, organism-based; settings: A/Puerto Rico/8/1934(H1N1), dose 5-40 µM
How it was run: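 Two-fold serial compound dilutions were added to PR8-infected MDCK cells after virus adsorption, and cells were harvested at 24 h p.i. Equal lysate protein was run on 10% SDS-PAGE and transferred to PVDF. Blots were probed with anti-NP (1:2000) and β-actin as loading control, then an HRP secondary, with chemiluminescent detection.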

[14] = test system: Influenza A virus; assay: Antiviral activity against Influenza A virus (A/Puerto Rico/8/34(H1N1)) infected in human A549 cells assessed as reduction in viral replication by measuring HA mRNA expression at 5 to 40 uM incubated for 24 hrs by qRT-PCR analysis; format: functional, organism-based; settings: A/Puerto Rico/8/1934(H1N1), dose 5-40 µM
[15] = test system: Influenza A virus; assay: Antiviral activity against Influenza A virus (A/Puerto Rico/8/34(H1N1)) infected in dog MDCK cells assessed as reduction in viral replication by measuring HA mRNA expression measured upto 72 hrs by qRT-PCR analysis; format: functional, organism-based; settings: A/Puerto Rico/8/1934(H1N1), time hrs <=72
How it was run: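 Viral HA mRNA was measured by qRT-PCR in IAV-infected MDCK cells treated with serially diluted compound, at 24, 48 and 72 h p.i. Ribavirin served as positive control; data are mean SD.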

[16] = test system: Influenza A virus; assay: Antiviral activity against Influenza A virus (A/Puerto Rico/8/34(H1N1)) infected in dog MDCK cells assessed as reduction in viral replication at 40 uM measured upto 10 hrs; format: functional, organism-based; settings: A/Puerto Rico/8/1934(H1N1), time hrs <=10
How it was run: (§3)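 Time-of-addition assay with PR8. After unabsorbed virus was removed, cells received compound during the intervals 0–2, 2–5, 5–8, 8–10 or 0–10 h, covering one replication cycle. At 10 h p.i., viral NP protein was read by western blot and viral mRNA by qRT-PCR. Three independent experiments, mean SD.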

[17] = test system: Influenza A virus; assay: Antiviral activity against Influenza A virus (A/Puerto Rico/8/34(H1N1)) infected in dog MDCK cells assessed as reduction in viral replication by measuring NP expression at 40 uM measured upto 10 hrs by Western blot analysis; format: functional, organism-based; settings: A/Puerto Rico/8/1934(H1N1), time hrs <=10; how it was run: as §3
[18] = test system: Influenza A virus; assay: Antiviral activity against Influenza A virus (A/Puerto Rico/8/34(H1N1)) infected in human A549 cells assessed as reduction in viral replication by measuring NP expression at 40 uM measured upto 10 hrs by qRT-PCR analysis; format: functional, organism-based; settings: A/Puerto Rico/8/1934(H1N1), time hrs <=10; how it was run: as §3
[19] = test system: MDCK; assay: Upregulation of IFN-beta in dog MDCK cells infected with Influenza A virus (A/Puerto Rico/8/34(H1N1)) at 40 uM incubated for 24 hrs by qRT-PCR analysis; format: functional, cell-based; settings: Canis lupus familiaris
How it was run: (§4)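 Virus-infected MDCK cells were treated with compound for 24 h. Expression of each gene was then measured by qRT-PCR using gene-specific primers, against an untreated control group.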

[20] = test system: MDCK; assay: Upregulation of MxA in dog MDCK cells infected with Influenza A virus (A/Puerto Rico/8/34(H1N1)) at 40 uM incubated for 24 hrs by qRT-PCR analysis; format: functional, cell-based; settings: Canis lupus familiaris; how it was run: as §4
[21] = test system: MDCK; assay: Downregulation of NOX1 in dog MDCK cells infected with Influenza A virus (A/Puerto Rico/8/34(H1N1)) at 40 uM incubated for 24 hrs by qRT-PCR analysis; format: functional, cell-based; settings: Canis lupus familiaris; how it was run: as §4

| SMILES | IC50 [1] [µM] | further results |
| --- | --- | --- |
| CCOC(=O)C1=C(Nc2ccc(C(F)(F)F)cc2)C(=O)N(c2ccc(C(F)(F)F)cc2)C1 | 222 |  |
| CCOC(=O)C1=C(Nc2ccc(C(F)(F)F)cc2)C(=O)N(c2ccc(C(F)(F)F)cc2)C1c1ccc(C(F)(F)F)cc1 (stereo not given) | 67.2 |  |
| NC(=O)c1ncn([C@@H]2O[C@H](CO)[C@@H](O)[C@H]2O)n1 [RIBAVIRIN] | 2.84 |  |
| CCOC(=O)C1=C(Nc2ccc(C(F)(F)F)cc2)C(=O)N(c2ccc(C(F)(F)F)cc2)C1c1ccc([N+](=O)[O-])cc1 (stereo not given) | > 400 |  |
| CCOC(=O)C1=C(Nc2ccc(Oc3ccccc3)cc2)C(=O)N(c2ccc(Oc3ccccc3)cc2)C1c1ccccc1 (stereo not given) | > 400 |  |
| CCOC(=O)C1=C(Nc2ccc(C(C)(C)C)cc2)C(=O)N(c2ccc(C(C)(C)C)cc2)C1c1ccccc1 (stereo not given) | > 400 |  |
| CCOC(=O)C1=C(Nc2ccc(C(F)(F)F)cc2)C(=O)N(c2ccc(C(F)(F)F)cc2)C1c1ccc(Br)s1 (stereo not given) | > 400 |  |
| CCOC(=O)C1=C(Nc2cccc(C(F)(F)F)c2)C(=O)N(c2cccc(C(F)(F)F)c2)C1c1ccccc1 (stereo not given) | 30.9 |  |
| CCOC(=O)C1=C(Nc2ccc(C(F)(F)F)cc2)C(=O)N(c2ccc(C(F)(F)F)cc2)C1c1ccc(F)cc1 (stereo not given) | 7.63 |  |
| CCOC(=O)C1=C(Nc2ccc(C(F)(F)F)cc2)C(=O)N(c2ccc(C(F)(F)F)cc2)C1c1ccc(C)cc1 (stereo not given) | 68.5 |  |
| CCOC(=O)C1=C(Nc2ccc(C(F)(F)F)cc2)C(=O)N(c2ccc(C(F)(F)F)cc2)C1c1ccc(Br)cc1 (stereo not given) | > 400 |  |
| CCOC(=O)C1=C(Nc2ccccc2)C(=O)N(c2ccccc2)C1c1ccccc1 (stereo not given) | > 400 |  |
| CCOC(=O)C1=C(Nc2ccc(OC)cc2)C(=O)N(c2ccc(OC)cc2)C1c1ccccc1 (stereo not given) | > 400 |  |
| CCOC(=O)C1=C(Nc2ccc(C(F)(F)F)cc2)C(=O)N(c2ccc(C(F)(F)F)cc2)C1c1ccc(Cl)cc1 (stereo not given) | > 400 |  |
| CCOC(=O)C1=C(Nc2ccc(C(C)C)cc2)C(=O)N(c2ccc(C(C)C)cc2)C1c1ccccc1 (stereo not given) | > 400 |  |
| CCOC(=O)C1=C(Nc2ccc(Cl)cc2)C(=O)N(c2ccc(Cl)cc2)C1c1ccccc1 (stereo not given) | > 400 |  |
| CCOC(=O)C1=C(Nc2ccc(C(F)(F)F)cc2)C(=O)N(c2ccc(C(F)(F)F)cc2)C1c1cccc2ccccc12 (stereo not given) | 11.8 |  |
| CCOC(=O)C1=C(NC2CCCCC2)C(=O)N(C2CCCCC2)C1c1ccccc1 (stereo not given) | > 400 |  |
| CCOC(=O)C1=C(Nc2ccc(C(F)(F)F)cc2)C(=O)N(c2ccc(C(F)(F)F)cc2)C1c1cccc(OC)c1 (stereo not given) | 9.23 |  |
| CCOC(=O)C1=C(Nc2ccc(C(F)(F)F)cc2)C(=O)N(c2ccc(C(F)(F)F)cc2)C1c1cccc(C(F)(F)F)c1 (stereo not given) | 11.8 |  |
| COC(=O)C1=C(Nc2ccc(C(F)(F)F)cc2)C(=O)N(c2ccc(C(F)(F)F)cc2)C1c1ccccc1 (stereo not given) | 11.9 |  |
| CCOC(=O)C1=C(Nc2ccc(C(F)(F)F)cc2)C(=O)N(c2ccc(C(F)(F)F)cc2)C1c1ccc(C(C)(C)C)cc1 (stereo not given) | > 400 |  |
| CCOC(=O)C1=C(Nc2ccc(C(F)(F)F)cc2)C(=O)N(c2ccc(C(F)(F)F)cc2)C1c1cccc([N+](=O)[O-])c1 (stereo not given) | > 400 |  |
| CCOC(=O)C1=C(Nc2ccc(C(F)(F)F)cc2)C(=O)N(c2ccc(C(F)(F)F)cc2)C1c1ccccc1 (stereo not given) | 3.11 | IC50 [2]: 5.26 µM; IC50 [3]: 3.58 µM; IC50 [4]: 7.13 µM; selectivity ratio [5]: > 76; selectivity ratio [6]: > 112; selectivity ratio [7]: > 129; selectivity ratio [8]: > 56.1; Activity [9]: Dose-dependent effect; CC50 at 48 h [10]: > 400 µM; CC50 at 48 h [11]: > 400 µM; Activity [12]: Dose-dependent effect; Activity [13]: Dose-dependent effect; Activity [14]: Active; Activity [15]: Active; Activity [16]: Active; Activity [17]: Active; Activity [18]: Active; Activity [19]: Active; Activity [20]: Active; Activity [21]: Active |
| CCOC(=O)C1=C(Nc2ccc(C)cc2)C(=O)N(c2ccc(C)cc2)C1c1ccccc1 (stereo not given) | 19 |  |
| COC(=O)C1=C(Nc2cccc(C(F)(F)F)c2)C(=O)N(c2cccc(C(F)(F)F)c2)C1c1ccccc1 (stereo not given) | 16.1 |  |
| CCOC(=O)C1=C(Nc2cccc(Cl)c2)C(=O)N(c2cccc(Cl)c2)C1c1ccccc1 (stereo not given) | 6.91 |  |
| CCOC(=O)C1=C(Nc2ccc(C(F)(F)F)cc2)C(=O)N(c2ccc(C(F)(F)F)cc2)C1c1ccc(C#N)cc1 (stereo not given) | > 400 |  |
| CCOC(=O)C1=C(Nc2ccc(C(F)(F)F)cc2)C(=O)N(c2ccc(C(F)(F)F)cc2)C1c1ccc(OC(F)(F)F)cc1 (stereo not given) | 128 |  |
| CCOC(=O)C1=C(Nc2ccc(Br)cc2)C(=O)N(c2ccc(Br)cc2)C1c1ccccc1 (stereo not given) | > 400 |  |

From ChEMBL document CHEMBL4765325, “Discovery of dihydropyrrolidones as novel inhibitors against influenza A virus” (Eur J Med Chem, 2020)
